Laboratory results as given in the EternaBench riboswitch data.

Tested on: MS2 coat protein
Assay: apparent Kd, MS2 coat protein; higher = weaker binding; RNA-MaP array; FMN 200 µM where present
In short: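 The apparent Kd comes from binding curves fitted cluster by cluster, filtered, and summarised as a median. Those curves followed SNAP-549-labelled MS2 coat protein from 0.7 or 1.5 nM, doubling to 3 µM, on Illumina sequencing-chip clusters where stalled E. coli RNA polymerase had transcribed the designs, without and then with constant ligand. The buffer was 100 mM Tris-HCl pH 7.5, 80 mM KCl, 4 mM MgCl2, BSA, DTT, yeast tRNA and Tween-20, and green signal was normalised to red-channel RNA signal and control-cluster median Fmax.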

[1] = designed as: OFF switch for flavin mononucleotide, no ligand
[2] = ligand present: flavin mononucleotide, designed as: OFF switch for flavin mononucleotide
[3] = designed as: ON switch for flavin mononucleotide, no ligand
[4] = ligand present: flavin mononucleotide, designed as: ON switch for flavin mononucleotide

Row | Sequence | apparent Kd [1] [µM] | apparent Kd [2] [µM] | apparent Kd [3] [µM] | apparent Kd [4] [µM]
1 | AAGUAGGUAGGAUAUGCAUAGAUAUACAUUCAUGUGGAUUUACAUGAGGAUCACCCAUGUAGAAGGACCUAAUA | 0.0375 | 0.136 | – | –
2 | CGCAAUGAUGGUAGUAAUAGAGCAUAGGAUAUGCUUGUACAUGAGGAUCACCCAUGUUAUAUUUUGCAGAAGGGUGUAAUUGCG | – | – | 0.309 | 0.159
3 | UUCUGGCUAGGAUAUACAGUGUCCACGAGUUAGUUGCCCUAACAUGAGGAUCACCCAUGUAGAAGGAGCGAGAA | 0.0482 | 0.0837 | – | –
4 | AGCAUGCUAGGAUAUACGGGACAUUAGGGUUUGUCGUGUGGACAUGAGGAUCACCCAUGUAGAAGGAGCGUGCA | 0.0544 | 0.228 | – | –
5 | AUAAAACAUGAGGAUCACCCAUGUCAACAAAGUCGAGGAUAUGGGCAAAUAAAAUAAGAACCAGAAGGCGUAUAAU | – | – | – | 0.0943
6 | AGUCAUACAGGAUAUACAUGAGGAUCACCCAUGUAAAUCCUAAAUGGGUGAUCCUCAUGUAGAAGGGUAUGACA | 0.0207 | 0.0171 | – | –
7 | AAAAAGUGAGGAUAUACGAGGAGAAACAACAAACAAACAAAACAUGAGGAUCACCCAUGUAGAAGGCACAAAAA | 0.0211 | 0.0262 | – | –
8 | AUGGUUCACUCAGGAUAUGUAUCACCUCGUUACCAACAUGAGGAUCACCCAUGUCCGUGGCUCGGACAGAAGGGAGAAGAACCG | – | – | 0.581 | 0.232
9 | GGACCGUGAAGAGUUGGCGGUCGGCAGGAUAUGACAUGAGGAUCACCCAUGUGAACUCCAUUGGGUCAGAAGGGCCACGACACA | 0.0375 | 0.108 | – | –
10 | AUUUAUGUCAUAGGAUAUAUAAAUAAAUUUAUAACAUGAGGAUCACCCAUGUACUUUGGUAUGAGGUAGAAGGAUGAUAAGAAU | – | – | 0.0496 | 0.0319
11 | CUUUGGAUGUCAGGAUAUUGAAUCAUGGAUGGUAUCUUACAGUCUUACAUGAGGAUCACCCAUGUCGAGAAGGGAUAUCAGCUC | 0.00615 | 0.0105 | – | –
12 | UGUUGAUAGCAGAAGGACAUGAGGAUCACCCAUGUAAGGAUACAAAUAUAUGUAGGAUAUGCUAUUGACUAAGAGUGAGCGUUC | 0.00855 | 0.0189 | – | –
13 | AAAAAACAUGAGGAUCACCCAUGUGAGGAUAUUAAAAAUAAGAAGGCAUAAAAAAAAAUAAGAAGGCACAUGAA | 0.0317 | 0.0448 | – | –
14 | GAUAGACAUGAGGAUCACCCAUGUGAGGAUAUGCGUACGUUGUCCGUAGGCGACGUGCGCAGAAGGCGCGAGGU | 0.0559 | 0.0883 | – | –
15 | GGGUCCGCUCGAGGAUAUAGCUGCAUGUAGUGUCCUGAGGCACAUGAGGAUCACCCAUGUGUAGGCUAGAAGGCGACGGACACU | 0.05 | 0.114 | – | –
16 | UGGGUAAGUGUAGGAUAUUUAUAUUAAUAGUAUGGAGAAGGACAUGAGGAUCACCCAUGUACAGGGAGUUACCCAUUUCCUCUC | 0.778 | 1.2 | – | –
17 | GUUAAUUAGUGAGGAUAUACAUAAUUUAAUACUGUAGAAGGCACAAUCCUCAAGACAUGAGGAUCACCCAUGUGAUAAUAAGCU | 0.0349 | 0.174 | – | –
18 | ACUAUACGAGGAUAUGCUGUCAGUACUCAGAGGUUAGUGUGACAUGAGGAUCACCCAUGUAGAAGGCGUUUACU | 0.0408 | 0.034 | – | –
19 | GUAGAGUCAGGAUAUACGAGAUCGAUAGAUCAAAGAUCCUUACAUGAGGAUCACCCAUGUAGAAGGGACUCUAC | 0.0374 | 0.677 | – | –
20 | UUCCUCGUUGUGAGGAUAUCGUCCGUGUUUUGUUACGAGAAGGCACAUGAGGAUCACCCAUGUUACUUGAUGUU | 0.0187 | 0.11 | – | –
21 | GGUCGUCACAUUAACAUGAGGAUCACCCAUGUGAAAACACAUGAGGAUAUGCAUCCUAAUUGGAUGCAGAAGGCAUGGACGACC | – | – | 0.0247 | 0.00628
